Test [1] is filed under the species Homo sapiens. Description: Inhibition of human protein farnesyltransferase assessed as enzyme activity in presence of Co2+ ions (reference value: 49%). Also noted: scale not given: the % may be the effect or the level left.
For test [2], the species on record is Homo sapiens. Description: Inhibition of human protein farnesyltransferase assessed as enzyme activity in presence of Fe2+ ions (reference value: 49%). Also noted: scale not given: the % may be the effect or the level left.
For test [3], the species on record is Homo sapiens. Description: Inhibition of human protein farnesyltransferase assessed as enzyme activity in presence of Ca2+ ions (reference value: 49%). Also noted: scale not given: the % may be the effect or the level left.
The species named for test [4] is Homo sapiens. Description: Inhibition of human protein farnesyltransferase assessed as enzyme activity in presence of Cu2+ ions (reference value: 49%). Also noted: scale not given: the % may be the effect or the level left.
For test [5], the species on record is Homo sapiens. Description: Inhibition of human protein farnesyltransferase assessed as enzyme activity in presence of Ni2+ ions (reference value: 49%). Also noted: scale not given: the % may be the effect or the level left.
Test [6] is filed under the species Homo sapiens. Description: Inhibition of human protein farnesyltransferase assessed as enzyme activity in presence of Zn2+ ions (reference value: 49%). Also noted: scale not given: the % may be the effect or the level left.
The subject of test [7] is ASPC1. Description: Antiproliferative activity against human AsPC1 cells expressing K-Ras mutant at 10 uM after 1 day in presence of DTT by trypan blue staining based assay. It is filed as functional, cell-based.
The next test deals with BXPC-3. Description: Antiproliferative activity against human BxPC3 cells at 0.5 to 10 uM after 2 days by trypan blue staining based assay. The test is classed as functional, cell-based. An outline of the steps: (§1)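 Cells (AsPC-1, K-Ras mutant; or BxPC-3) were seeded at 1.0 × 10^4 per well and grown 1 d at 37 °C. The disulfide prodrug form was then added, and cells were incubated 2 days. At 0, 1 and 2 days after addition, cells were detached and stained with 0.4% trypan blue. Unstained (living) cells were counted.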

Test [8] in a line: Inhibition of human protein farnesyltransferase using dansyl peptide containing CAAX as substrate in presence of farnesyl pyrophosphate after 15 mins by fluorescence assay.
Test [9] relates to ASPC1. Description: Antiproliferative activity against human AsPC1 cells expressing K-Ras mutant at 0.5 to 10 uM after 2 days by trypan blue staining based assay. It is filed as functional, cell-based. In short, it runs like this: as §1
Test [10] deals with ASPC1. Description: Antiproliferative activity against human AsPC1 cells expressing K-Ras mutant after 2 days by trypan blue staining based assay. It is filed as functional, cell-based. In short, it runs like this: as §1

Results on three molecules are retold here after ChEMBL document CHEMBL4052723, “A novel inhibitor of farnesyltransferase with a zinc site recognition moiety and a farnesyl group” (Bioorg Med Chem Lett, 2017).

Each structure is given as a SMILES string. The source made the active and inactive calls. The rule behind the calls is not given here.

With `SCCNCc1cc(-c2cccc3ccccc23)cc(CNCCS)n1`, the Activity in the test filed under Homo sapiens [1] was determined as 66%; in the test filed under Homo sapiens [2] it was 38%; in the test filed under Homo sapiens [3] it was 48%; in the test filed under Homo sapiens [4] it was 47%; in the test listed under Homo sapiens [5], 67%; in the test listed under Homo sapiens [6] it was 100%.

The term IC50 denotes the midpoint of a concentration-inhibition curve. Consider `CC(C)=CCC/C(C)=C/CC/C(C)=C/COC(=O)Nc1cc(CNCCS)nc(CNCCS)c1`, for which the result in the test with ASPC1 [7], with BXPC-3 and with ASPC1 [9] was Active. For the same molecule, in [8], the IC50 was 900 nM.

Turning to `CCCCCCCCCCCCOC(=O)Nc1cc(CNCCS)nc(CNCCS)c1`, the outcome with ASPC1 [7] was Active. In the test on ASPC1 [10], the Activity result was “Dose-dependent effect”. In test [8], the IC50 turned out to be 2000 nM.
